Source: PubChem BioAssay (The Scripps Research Institute Molecular Screening Center)
TLR9-MyD88 inh – TLR9-MyD88 interaction inhibition | CHO BLA complementation TLR9-MyD88, CCF4 FRET ratio | 340,000 tested, 0.21% active | AID 504734 | inhibition, % at 4.98 µM | Q9NR96+Q99836;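 active = inhibition above the mean over all tested compounds plus 3 SD, cut at about 21% in these data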
MC4R ag barr – agonists of human melanocortin 4 receptor (MC4R) beta-arrestin | P32245 | U2OS MC4R beta-arrestin complementation, luminescence; percent of melanotan II response, DMSO zero | activation, % at 8.9 µM | 360,000 tested, 0.98% active | AID 540308;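 active = activation above a per-plate cutoff, the mean activation of sample wells on that plate plus 3 SD, cut at about 8% in these data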
NOD2 RIPK2 PPI – blocks binding of human NOD2 to RIPK2. O43353. CHO BLA complementation NOD2-RIPK2, CCF4 ratio. inhibition, % at 4.98 µM. 360,000 tested, 0.38% active. AID 624267; in the data active = inhibition above about 21%
MC4R antag cAMP – antagonists of human melanocortin 4 receptor (MC4R). 360,000 tested, 0.48% active. MC4R-expressing cells, MTII-stimulated cAMP, LANCE TR-FRET. AID 540295. inhibition, % at 6.5 µM. P32245;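 active = inhibition above its plate's cutoff, the mean of tested wells on that plate plus 3 SD, cut at about 29% in these data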
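System: U2OS-MC4R stable cell line; Technique: Eu-cAMP/anti-cAMP TR-FRET, emission 671 nm; Repeats: single well per compound; Also added: Melanotan II; Dosing: one concentration, 6.5 µM nominal; Schedule: 30-min compound, 1-h challenge, 1-h detection, room temperature.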
TLR4 MyD88 comp – inhibitors of human TLR4-MyD88 binding; O00206+Q99836; HeLa CL3-4 TLR4/MyD88 BLA complementation, FRET ratio; inhibition, % at 8.4 µM; 200,000 tested, 0.18% active; in the data active = inhibition above about 25%
cAMP nonselect – U2OS forskolin cAMP inhibition counter-screen; shares compounds with MC4R antag cAMP; parental U2OS, LANCE TR-FRET; 1,600 tested, 26% active; inhibition, % at 6.5 µM;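 active = mean inhibition over triplicates above the low-control well mean plus 3 SD, set per campaign, cut at about 13% in these data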;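 also: signal is single emission at 671 nm which falls as cellular cAMP rises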
MC4R cAMP antag – human MC4R cAMP antagonism confirmation. shares compounds with MC4R antag cAMP. inhibition, % at 6.5 µM. AID 602195. 1,600 tested, 27% active. MC4R-expressing cells, MTII-stimulated cAMP, TR-FRET; in the data active = inhibition above about 29%
A number is an active result; - = inactive; . = no result shown. An excerpt weighted towards active compounds, which were near 1.8% of everything screened.

SMILES	TLR9-MyD88 inh	MC4R ag barr	NOD2 RIPK2 PPI	MC4R antag cAMP	TLR4 MyD88 comp	cAMP nonselect	MC4R cAMP antag
O=C(CCC1CCCN(Cc2ccc3c(c2)OCCO3)C1)NCc1ccccc1F (centres undefined)	-	-	-	28.7	.	-	-
CCOC(=O)CCC(=O)Nc1ccc(S(=O)(=O)N2CCc3ccccc32)cc1	-	-	-	32	.	-	-
CC1(C(=O)NS(=O)(=O)c2cccc(Cl)c2)CCN1C(=O)CC1CC1 (centres undefined)	.	-	-	-	.	.	.
Cc1cccc(-c2nnn3c2nc(NCCc2ccc(S(N)(=O)=O)cc2)c2ccccc23)c1	-	-	-	-	-	.	.
Cc1ccccc1C(=O)Nc1ccccc1N1CCCCC1	-	-	-	34.8	-	-	-
CC(=O)Nc1sc(C)c(C)c1C(=O)OCC(=O)NCc1ccccc1	-	-	-	-	.	.	.
COC(=O)c1ccc(COC(=O)CNS(=O)(=O)c2ccc(C)cc2)cc1	-	-	-	40	-	19	-
Cc1ccc(S(=O)(=O)N2CCC[C@H]2C(=O)OCC(=O)N2CCc3ccccc32)cc1	-	-	-	31.4	.	-	-
CCN(CC)c1ccc2c(C)cc(=O)oc2c1	-	-	-	-	.	.	.
COc1ccc(CCN2CC(C(=O)NCCN3CCOC3=O)CCC2=O)cc1 (centres undefined)	-	-	-	-	.	.	.
Nc1ccccc1C(O)(Cc1ccccc1)c1ccccc1 (centres undefined)	-	-	-	-	.	.	.
COc1cccc(C(=O)CSc2nnc(-c3cc(OC)cc(OC)c3)o2)c1	-	-	-	-	-	.	.
Cc1cc(-c2sccc2Br)nc(-n2cccc2)n1	-	-	-	34.8	-	-	-
O=C1/C(=C\c2ccco2)SC(=S)N1c1ccccc1	-	-	-	-	-	.	.
FC(F)Oc1ccccc1NC(=S)NCCc1ccccc1	-	-	-	31.7	.	-	-
CCCc1cc(C(=O)Cc2ccc(C(=O)OCC)o2)c(O)cc1O	-	-	-	-	-	.	.
O=C1c2ccc([N+](=O)[O-])cc2S(=O)(=O)N1Cc1ccccc1	-	-	-	33	.	28	50
O=C1/C(=C/c2ccncc2)Oc2cc(OS(=O)(=O)c3ccccc3)ccc21	-	-	-	-	.	.	.
O=C(COC(=O)[C@@H]1CCCN1S(=O)(=O)c1ccc(Cl)cc1)NC12CC3CC(CC(C3)C1)C2	-	-	-	32	-	14	34
Cc1ccc(CC2C(=O)N(c3ccccc3)C(=O)C2C)cc1 (centres undefined)	-	-	-	32.5	.	-	-
O=C(NCc1cccc(CNC(=O)c2ccco2)c1)c1ccco1	-	-	-	-	-	.	.
O=C(/C=C/c1ccccc1)Nc1cccc(C(=O)NC2CC2)c1	-	-	-	-	.	.	.
O=C(NC(=O)c1cccc(F)c1)OC[C@@H]1CCCN2CCCC[C@H]12	-	-	-	-	-	.	.
COc1cc(-c2nc(-c3ccc(NC(=O)c4ccc(Br)o4)cc3)no2)cc(OC)c1OC	-	-	-	-	-	.	.
Brc1ccc(-c2nnc3sc(CNC4CCCC4)cn23)cc1	-	-	-	32	-	17	33
SMILES	TLR9-MyD88 inh	MC4R ag barr	NOD2 RIPK2 PPI	MC4R antag cAMP	TLR4 MyD88 comp	cAMP nonselect	MC4R cAMP antag
N#Cc1cc2c(nc1SCC(=O)Nc1nccs1)CCCCC2	-	-	-	39	-	-	-
O=C(CSc1c2c(nc3ccc(Cl)cc13)CCCC2)N1CCN(C(=O)c2ccco2)CC1	-	-	-	40.5	.	-	-
Cc1nc2ccc(NS(=O)(=O)c3ccc(F)c(C)c3)cc2[nH]1	-	-	-	-	.	.	.
O=C(CC1(CC2=NS(=O)(=O)c3ccccc3N2)CCCC1)NCCc1ccccc1	-	-	-	-	.	.	.
CC(C)C1CC(CCNCc2ccc(N(C)C)cc2)(c2ccccc2)CCO1 (centres undefined)	-	-	-	-	-	.	.
Cc1ccc(NC(=O)C23CCC(C)(C(=O)[C@H]2Br)C3(C)C)cc1 (some centres undefined)	-	-	-	-	.	.	.
CNC(=O)NC(=O)CSc1nc(-c2cccs2)c(C#N)c(=O)[nH]1	-	-	-	121	-	87	153
COc1ccc(/C=C/C(=O)c2ccc([N+](=O)[O-])o2)cc1	-	-	-	30.1	.	-	-
Cc1cc(C(=O)O)ccc1-n1c(C)cc(/C=C(/C#N)C(=O)Nc2ccccc2)c1C	.	-	-	31.3	-	-	-
Cc1cc(=O)oc2cc(OCC(=O)NCCc3c[nH]c4ccc(F)cc34)ccc12	-	-	-	-	.	.	.
CCOc1cc(/C=C2\N=C(C)OC2=O)cc(Br)c1OCC(=O)OC	-	-	-	44.2	-	-	-
COc1cccc(CN2CC(C(=O)NC3CCC3)CCC2=O)c1 (centres undefined)	-	-	-	-	.	.	.
CC1CCN(S(=O)(=O)c2cnc(Cl)c(Br)c2)CC1	-	-	-	41	-	15	41
Cc1cccnc1NC(=O)C(C)N1C(=O)c2ccccc2C1=O (centres undefined)	-	-	-	31.1	.	-	-
CC1CCCCN1S(=O)(=O)c1cnc(Cl)c(Br)c1 (centres undefined)	-	-	-	33	-	-	-
CC1CCCCC12NC(=O)N(CC(=O)N1CCN(S(=O)(=O)c3ccc(Cl)s3)CC1)C2=O (centres undefined)	-	-	-	-	.	.	.
Fc1ccc(Br)cc1C1C=C(c2ccc(Br)s2)Nc2ncnn21 (centres undefined)	-	-	-	-	-	.	.
O=C(NCCCCCCNC(=O)N1CCCCCC1)N1CCCCCC1	-	-	-	30	-	-	-
CC1CCC(C(C)C)C(OC(=O)C[n+]2cccc(C(N)=O)c2)C1 (centres undefined)	-	-	-	-	-	.	.
O=S(=O)(NCC1CCCO1)c1cnc(Cl)c(Br)c1 (centres undefined)	-	-	-	28.5	-	19.0	43.3
O=C(Nc1ccccc1N1CCCC1)c1ccccc1Cl	-	-	-	-	.	.	.
CCOCCCNC(=O)N1CCOCC1	-	-	-	-	-	.	.
CCOc1ccc2nc(NC(=O)CSc3nc(-c4ccccc4)c(C#N)c(=O)[nH]3)sc2c1	-	-	-	31	-	-	-
COc1ccccc1NCCC(=O)OCC(=O)Nc1cc([N+](=O)[O-])ccc1F	-	-	-	-	.	.	.
Cc1nnc(NC(=O)CSc2nc3ccccc3o2)s1	-	-	-	-	-	.	.
COc1cccc(N/C(SCc2cccc([N+](=O)[O-])c2)=C(/C#N)C(N)=O)c1	-	-	-	-	-	.	.
